Source: PubChem
Only a selection was taken, and hits are over-represented in it overall.
XBP1 UPR activ: activators of adaptive XBP1 UPR arm, primary screen, cell-based, CHO-XBP1 luciferase reporter, luminescence, uHTS; activation, % at 20 µM; IRE1-XBP1 UPR activation; percent of tunicamycin response, DMSO as zero; actives 0.33% (n = 330,000);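 active = versus positive control, 20 µM dose yields 30% or more activation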
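Test system: CHO-XBP1 luciferase reporter cells | Buffer or medium: Serum-containing F12 medium, 10% FBS | Schedule: 6 h compound exposure at 37 °C, 5% CO2 | Detection: Steady-Glo luciferase glow luminescence, 10 min after reagent addition | Read-out basis: Activation, % of tunicamycin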
CHOP inhibitor: inhibitors of CHOP promoter induction, primary screen, cell-based, unfolded protein response, luciferase reporter | CHO-K1 CHOP-promoter luciferase, tunicamycin-induced, 15-18 h | inhibition, % at 10 µM | actives 3.8% (n = 220,000);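 active = compounds that reduced the stress-induced luciferase reporter signal by more than about 70% of percent inhibition, limit read from the data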
UPR CHOP act: activators of apoptotic CHOP UPR arm, primary screen, cell-based, CHO-CHOP luciferase reporter, luminescence, uHTS; activation, % at 10 µM; UPR activation; percent of tunicamycin response over DMSO baseline; actives 0.34% (n = 330,000);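 active = at 10 µM dose, activation of 40% or more, normalized to positive control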
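System: CHO CHOP reporter cells. Amount: 500 cells per well. Buffer or medium: F12 medium, 10% FBS. Compound dosing: one dose, 10 µM in 0.5% DMSO. Incubation: 6 h compound exposure at 37 °C after overnight seeding. Technique: Steady-Glo luciferase luminescence. Benchmarks: tunicamycin and DMSO controls.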
FXN GAA850 act: FXN promoter activators, primary screen, cell-based, luciferase luminescence, HEK293 lucGAA850; activation, % at 6 µM; HEK293 lucGAA850 FXN promoter luciferase reporter, 24 h; percent of 10 µM SAHA response; actives 0.56% (n = 360,000);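 active = activation above the average of all compounds screened plus 3 SD, cutoff fixed separately per campaign, cut at about 7.5% in these data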
Large screens that a line does not name were inactive.

CCCCCC(=O)N/N=C(\C)c1ccc(N2CCCCC2)cc1	CHOP inhibitor 76
CCOc1ccc(NS(=O)(=O)c2cccs2)cc1S(=O)(=O)N1CCCC1	none (no result: XBP1 UPR activ, CHOP inhibitor, UPR CHOP act)
O=C1NN(c2cccc(Br)c2)C(=O)/C1=C\c1ccccc1	none (no result: CHOP inhibitor)
O=c1c2ccccc2cnn1-c1nc2ccccc2[nH]1	CHOP inhibitor 92.8 (no result: XBP1 UPR activ, UPR CHOP act)
CCOC(=O)C1CCCN(CC(=O)Nc2c(C(=O)OC)[nH]c3ccc(Br)cc23)C1 (centres undefined)	CHOP inhibitor 76.7
CN(C)c1ccc(-c2csc(C(C)(O)c3cccc(F)c3)n2)cc1 (centres undefined)	none (no result: XBP1 UPR activ, CHOP inhibitor, UPR CHOP act)
Cc1ccn(CCC(=O)N2CCCC(N3CCN(c4ccccc4C)CC3)C2)n1 (centres undefined)	none (no result: XBP1 UPR activ, CHOP inhibitor, UPR CHOP act)
O=C(c1cccs1)N1CCN(Cc2ccccc2)CC1	none
CSc1nc(C)c2c(n1)N(c1cccc(C)c1)CC2	CHOP inhibitor 88.2
COCCn1c(SCC(=O)NCC(c2ccccc2)N(C)C)nc2sc3c(c2c1=O)CCC3 (centres undefined)	none (no result: XBP1 UPR activ, CHOP inhibitor, UPR CHOP act)
Cc1ccc2c(C)c(C(=O)N3CCC(C(N)=O)(N4CCCCC4)CC3)oc2c1C	none (no result: XBP1 UPR activ, CHOP inhibitor, UPR CHOP act)
Cc1cc(F)ccc1C(O)c1ncc(-c2cccc(F)c2)[nH]1 (centres undefined)	none (no result: XBP1 UPR activ, CHOP inhibitor, UPR CHOP act)
O=C(Nc1ccc(N2CCN(C(=O)c3ccc(Cl)cc3)CC2)cc1)c1ccc(Br)o1	CHOP inhibitor 77
COc1ccc(CCNC(=O)CSc2nc3ccsc3c(=O)n2Cc2ccccn2)cc1OC	none (no result: XBP1 UPR activ, CHOP inhibitor, UPR CHOP act)
Cc1sc(-c2ccncc2)nc1OC(=O)c1ccc(Cl)cc1	none
Cc1ccccc1NC(=O)Nc1nc(C(N)c2ccccc2)cs1 (centres undefined)	none (no result: XBP1 UPR activ, CHOP inhibitor, UPR CHOP act)
N#C/C(=C\c1ccc(O)c(O)c1)C(=O)N1CCc2ccccc21	UPR CHOP act 175 (no result: CHOP inhibitor)
COc1ccc(CSC(=S)NNc2ccccc2)cc1	none (no result: XBP1 UPR activ, CHOP inhibitor, UPR CHOP act)
Cc1ccc(-n2cc(C(=O)c3ccc(N4CCN(C)CC4)cc3)nn2)cc1Cl	CHOP inhibitor 70.2
Cc1cc([N+](=O)[O-])nn1CCCC(=O)Nc1cc(Oc2ccccc2)cc([N+](=O)[O-])c1	CHOP inhibitor 74
CCNc1nc(SCC(=O)Nc2ccc(Cl)c(Cl)c2)nc(N(C)C)n1	CHOP inhibitor 78.6
Cc1cc([N+](=O)[O-])nn1CCCC(=O)Nc1cc(Oc2ccc(F)cc2)cc([N+](=O)[O-])c1	CHOP inhibitor 70
COc1cc([C@@H]2C[C@H]3CN(c4ccccc4)C(=O)[C@]34CCCN24)cc(OC)c1OC	CHOP inhibitor 78.0
COc1ccc(-c2cc(C(=O)Nc3c(Cl)cc(Cl)cc3Cl)c3ccccc3n2)cc1OC	CHOP inhibitor 79
CC1CCc2nn(CC(=O)Nc3ccc(F)cc3F)cc2C1 (centres undefined)	none
Cc1ccc(C)c(SCC(=O)OC/C(O)=C(\C#N)c2nc3ccccc3[nH]2)c1	CHOP inhibitor 95.0 (no result: XBP1 UPR activ, UPR CHOP act)
FC(F)(F)c1ccc(NC(=S)NC2CCCCC2)cc1	CHOP inhibitor 88
Cc1cccc(C(O)c2ncc(-c3ccccc3)[nH]2)c1C (centres undefined)	none (no result: XBP1 UPR activ, CHOP inhibitor, UPR CHOP act)
CCOC(=O)c1ccc(NC(=O)c2ccccc2[N+](=O)[O-])cc1	none
CC1=Nn2c(nnc2-c2cc(-c3ccccc3)n[nH]2)SC1	none
CN(C)c1ccc(NC(=O)C(=O)NCCOc2ccccc2)cc1	CHOP inhibitor 70
CCCCN(Cc1ccco1)C(=O)c1cc2c(=O)[nH]c3ccc(C)cc3c2s1	CHOP inhibitor 72.7
COc1ccc(-c2cc(C(=O)Nc3ccc(Cl)cc3Cl)c3ccccc3n2)cc1OC	none
COc1cccc(C2=NN(C(=O)c3cccs3)C(O)(C(F)(F)F)C2)c1 (centres undefined)	CHOP inhibitor 75
Cc1nn(-c2ccccc2)c(C)c1/C=N/NC(=O)c1cc(-c2ccc(Br)s2)[nH]n1	CHOP inhibitor 70.4
Cc1ccc2nc(SCC(=O)N3c4ccccc4CC3C)c(C)cc2c1 (centres undefined)	CHOP inhibitor 78
CC(C)Cn1c(O)c(/C=C2\C=NN=C2c2ccccc2)sc1=S	CHOP inhibitor 71
CC(C)(Oc1ccc(Cl)cc1)C(=O)OCC(=O)Nc1ncc(Cl)cc1Cl	CHOP inhibitor 75
CNC(=O)/C=C1\NC(C)(C)Cc2c1ccc1ccccc21	none
Cc1ccccc1NC(=S)N(Cc1cccs1)C1CCCCC1	none
